In the library only some 3.1% were active in any assay of this set; here they are far more common.
LEDGF integ inh – blocks HIV-1 LEDGF/p75-dependent DNA integration | actives 0.64% (n = 370,000) | inhibition, % at 3.7 µM | TR-FRET IN-LEDGF/p75 DNA integration, Eu/Cy5;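 active = inhibition above the screen-wide mean plus 3 SD, cut at about 13% in these data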;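 note: signal is the Cy5 over europium emission ratio at 671 and 618 nm; 0% = plate median of compound wells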
UHRF1 MBD2 ctr – blocks human UHRF1 binding to methylated DNA; UHRF1 binding to methylated oligo, TR-FRET; inhibition, % at 4.4 µM; actives 0.75% (n = 370,000); AID 687016; in the data active = inhibition above about 21%;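 note: UHRF1 SRA domain binding a hemimethylated CpG hairpin DNA probe; 0% = median of test compound wells and 100% = reference inhibitor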
rCAG binder – r(CAG) repeat RNA binding | TO-PRO-1 dye displacement fluorescence | inhibition, % at 3 µM | actives 1.3% (n = 370,000) | AID 651821;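 active = inhibition above the plate cutoff, the mean of all test compounds on that plate plus 3 SD, cut at about 35% in these data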;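 note: 0% = DMSO alone and 100% = 100 µM mitoxantrone as full dye displacement; higher means more dye released from RNA so lower well fluorescence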
CSN inh – blocks human CSN-mediated cullin deneddylation; Q92905; Purified CSN, SCF-Nedd8-OG deneddylation, fluorescence polarization; inhibition, % at 12.5 µM; actives 0.38% (n = 360,000);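 active = pattern-corrected inhibition above about 35%, with an unprinted fluorescence ratio check between 0.5 and 1.5, limit read from the data, passing the limit was not always enough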;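 note: 0% = enzyme with substrate and 100% = substrate without enzyme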
Target sequence (Q92905 whole entry, looked up, one chain of several): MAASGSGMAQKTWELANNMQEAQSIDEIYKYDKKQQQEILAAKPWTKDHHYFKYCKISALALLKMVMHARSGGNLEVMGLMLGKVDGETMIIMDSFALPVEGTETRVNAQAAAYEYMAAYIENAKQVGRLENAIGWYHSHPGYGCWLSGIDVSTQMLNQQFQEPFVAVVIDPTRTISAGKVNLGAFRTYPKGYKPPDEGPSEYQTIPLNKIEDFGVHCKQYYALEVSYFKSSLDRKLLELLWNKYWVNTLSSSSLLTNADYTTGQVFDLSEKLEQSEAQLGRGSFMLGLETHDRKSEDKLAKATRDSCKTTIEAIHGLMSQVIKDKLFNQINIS
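Test system: Human Csn5 produced in HEK293T cells | Compound: 12.5 µM single point | Times: 90 min, room temperature | Signal: Fluorescence polarization readout | Read-out basis: % inhibition of substrate cleavage by Csn5 | Controls: no-enzyme wells high, enzyme-with-substrate wells low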
MBD2 DNA inh – MBD2-methylated oligo binding inhibition; TR-FRET, MBD2 binding to methylated oligonucleotide; Q9UBB5; inhibition, % at 4.4 µM; actives 0.31% (n = 370,000); in the data active = inhibition above about 13%
ATG4B inh – inhibitors of human ATG4B cysteine protease. Q9Y4P1. ATG4B cleavage of LC3-PLA2, NBD-HPC fluorescence, 1 h. inhibition, % at 8.33 µM. actives 0.51% (n = 340,000). AID 504462; in the data active = inhibition above about 40%
Target sequence (Q9Y4P1 whole entry, looked up): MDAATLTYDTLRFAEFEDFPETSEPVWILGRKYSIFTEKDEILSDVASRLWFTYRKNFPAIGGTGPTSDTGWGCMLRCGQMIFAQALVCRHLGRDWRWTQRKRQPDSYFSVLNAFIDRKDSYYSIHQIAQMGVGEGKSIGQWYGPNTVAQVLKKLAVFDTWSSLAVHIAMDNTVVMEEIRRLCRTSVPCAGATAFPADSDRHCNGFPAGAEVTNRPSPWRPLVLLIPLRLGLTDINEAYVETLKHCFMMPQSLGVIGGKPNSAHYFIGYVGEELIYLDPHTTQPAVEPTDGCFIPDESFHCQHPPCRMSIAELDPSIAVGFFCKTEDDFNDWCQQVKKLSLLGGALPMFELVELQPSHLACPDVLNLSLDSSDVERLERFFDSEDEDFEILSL
rCAG binder conf – r(CAG) RNA repeat binding, confirmation; shares compounds with rCAG binder; TO-PRO-1 dye displacement fluorescence; inhibition, % at 3 µM; actives 70% (n = 4,300); AID 652065;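 active = inhibition above a per-plate cutoff, the mean inhibition of sample wells plus 3 SD, cut at about 35% in these data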;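 note: loss of TO-PRO-1 fluorescence as compound displaces dye from 1x1 AA loop RNA; 0% = DMSO only wells and 100% = 100 µM mitoxantrone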
DNA CAG counter – counter-screen for rCAG RNA binders: DNA CAG dye complex inhibitors | actives 94% (n = 4,300) | inhibition, % at 3 µM | shares compounds with rCAG binder | d(CAG) DNA oligo TO-PRO-1 dye displacement, fluorescence;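 active = inhibition above its plate's cutoff, the mean test-well inhibition plus 3 SD, cut at about 4.8% in these data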;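 note: 0% = DNA dye mix with DMSO and 100% = 100 µM mitoxantrone; hits displace the dye from DNA and so lower well fluorescence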
An asterisk follows results filed as active.

Results for Cc1ccc(O)c(-c2cc(C(=O)Nc3ccc(S(=O)(=O)Nc4nccc(C)n4)cc3)[nH]n2)c1 ?
LEDGF integ inh: 2; UHRF1 MBD2 ctr: 1; rCAG binder: 59*; CSN inh: 0; MBD2 DNA inh: -1; ATG4B inh: 2; rCAG binder conf: 49*; DNA CAG counter: 17*

How did COc1ccc(/C=C2\SC(=O)N(CC(=O)NNC(=O)c3ccccc3O)C2=O)cc1OC do in these assays?
LEDGF integ inh: -2; UHRF1 MBD2 ctr: -5; rCAG binder: 51*; CSN inh: -3; MBD2 DNA inh: -8; ATG4B inh: -11; rCAG binder conf: 46*; DNA CAG counter: 16*

How did COc1cc(/C=C/C(=O)O)cc(OC)c1OC do in these assays?
LEDGF integ inh: -2; UHRF1 MBD2 ctr: -2; rCAG binder: 2; CSN inh: 0; MBD2 DNA inh: -3; ATG4B inh: 5

How did O=C(Nc1c(C(=O)Nc2cccc3ccccc23)cnn1-c1ccccc1)c1ccco1 do in these assays?
LEDGF integ inh: -2; UHRF1 MBD2 ctr: -5; rCAG binder: 64*; CSN inh: 5; MBD2 DNA inh: -2; ATG4B inh: 0; rCAG binder conf: 49*; DNA CAG counter: 16*

Results for Cc1ccc(S(=O)(=O)N2[C@@H](c3ccccc3F)C(C(=O)O)=CC[C@H]2c2ccc(C(C)C)cc2)cc1 ?
LEDGF integ inh: 1; UHRF1 MBD2 ctr: 2; rCAG binder: 77*; CSN inh: 2; MBD2 DNA inh: -1; ATG4B inh: -2; rCAG binder conf: 81*; DNA CAG counter: 47*

What do the screens show for `O=C(N/N=C/c1ccccn1)c1sc2ccccc2c1Cl`?
LEDGF integ inh: 2; UHRF1 MBD2 ctr: -6; rCAG binder: 8; CSN inh: 0; MBD2 DNA inh: 4; ATG4B inh: -25

Results for COc1ccccc1C1C(C(=O)c2cc3ccccc3o2)=C(O)C(=O)N1c1cc(C)on1 (stereo unspecified) ?
LEDGF integ inh: 0; UHRF1 MBD2 ctr: -4; rCAG binder: 34; CSN inh: 3; MBD2 DNA inh: 3; ATG4B inh: -8

How did Cc1cc(Cl)ccc1OCC(=O)Nc1ccccc1NS(=O)(=O)c1cccs1 do in these assays?
LEDGF integ inh: -3; UHRF1 MBD2 ctr: -4; rCAG binder: 42*; CSN inh: -10; MBD2 DNA inh: -1; ATG4B inh: -8; rCAG binder conf: 51*; DNA CAG counter: 11*

Results for CCOC(=O)[C@]12CCCC=C1N(CCCOC)C(=O)[C@@H]2CC(=O)NCC12CC3CC(CC(C3)C1)C2 ?
LEDGF integ inh: 3; UHRF1 MBD2 ctr: -2; rCAG binder: -1; MBD2 DNA inh: -5

How did COc1ccccc1Nc1nc2ccccc2n2cnnc12 do in these assays?
LEDGF integ inh: 0; UHRF1 MBD2 ctr: -2; rCAG binder: 77*; CSN inh: -2; MBD2 DNA inh: -4; ATG4B inh: -8; rCAG binder conf: 7; DNA CAG counter: 1

How did C/C(=N\N=C(/N)SC1CC(=O)N(c2ccc(Cl)c(Cl)c2)C1=O)c1cccs1 (stereo unspecified) do in these assays?
LEDGF integ inh: 0; UHRF1 MBD2 ctr: 0; rCAG binder: 24; CSN inh: 4; MBD2 DNA inh: 1; ATG4B inh: 39

How did C/C(=N\Nc1ccc(Cl)c(C(=O)O)c1)c1ccccn1 do in these assays?
LEDGF integ inh: 3; UHRF1 MBD2 ctr: 0; rCAG binder: 5; CSN inh: -7; MBD2 DNA inh: -4; ATG4B inh: -2

What do the screens show for `COC(=O)Cc1[nH]n(-c2nc3ccccc3s2)c(=O)c1C(C)=O`?
LEDGF integ inh: 3; UHRF1 MBD2 ctr: 5; rCAG binder: 10; CSN inh: 0; MBD2 DNA inh: 4; ATG4B inh: -1

Results for COC(=O)[C@H](CC(C)C)N1Cc2nnn(CC3CCCCC3)c2-c2cc(F)ccc2S1(=O)=O ?
LEDGF integ inh: 1; UHRF1 MBD2 ctr: 0; rCAG binder: 4; MBD2 DNA inh: -1

How did COc1ccc(/C=C2/SC(=S)N(Cc3ccccc3)C2=O)cc1O do in these assays?
LEDGF integ inh: 3; UHRF1 MBD2 ctr: 0; rCAG binder: 44*; CSN inh: 0; MBD2 DNA inh: 1; ATG4B inh: 1; rCAG binder conf: 26; DNA CAG counter: 14*

What do the screens show for `COc1ccccc1NC(=O)COC(=O)CCS(=O)(=O)c1ccc(C)cc1`?
LEDGF integ inh: 2; UHRF1 MBD2 ctr: -2; rCAG binder: -3; CSN inh: 2; MBD2 DNA inh: 6; ATG4B inh: 5

How did CC1CCCN(S(=O)(=O)c2ccc(C(=O)Nc3nnc(-c4ccco4)o3)cc2)C1 (stereo unspecified) do in these assays?
LEDGF integ inh: -2; UHRF1 MBD2 ctr: -3; rCAG binder: 41*; CSN inh: 4; MBD2 DNA inh: -8; ATG4B inh: 5; rCAG binder conf: 38*; DNA CAG counter: 13*

Results for O=C(Cn1c(=O)oc2cc(S(=O)(=O)N3CCCC3)ccc21)N1CCN(C2CCCCC2)CC1 ?
LEDGF integ inh: -2; UHRF1 MBD2 ctr: 1; rCAG binder: 1; CSN inh: 3; MBD2 DNA inh: -2; ATG4B inh: -6

What do the screens show for `CC1CCN(C(=O)c2ccc(S(=O)(=O)N3CCCCCC3)cc2)CC1`?
LEDGF integ inh: 2; UHRF1 MBD2 ctr: -2; rCAG binder: -2; CSN inh: -1; MBD2 DNA inh: -4; ATG4B inh: -45

Results for COC(=O)c1c(NC(=O)/C=C/C(=O)O)sc(C)c1-c1ccc(C)cc1 ?
LEDGF integ inh: 0; UHRF1 MBD2 ctr: 1; rCAG binder: 21; CSN inh: -4; MBD2 DNA inh: 1; ATG4B inh: -6

Results for CSc1nnc2c(n1)C[C@H](c1ccccc1)[C@@H](C)[C@@H](C(=O)N1CCCC1)C2 ?
LEDGF integ inh: -1; UHRF1 MBD2 ctr: -3; rCAG binder: 3; MBD2 DNA inh: 2

Results for C/C(CC(=O)N1CCN(C=O)CC1)=N\NC(=O)c1cc2ccccc2cc1O ?
LEDGF integ inh: 3; UHRF1 MBD2 ctr: 7; rCAG binder: 53*; CSN inh: 0; MBD2 DNA inh: 0; ATG4B inh: -4; rCAG binder conf: 22; DNA CAG counter: 9.2*

What do the screens show for `CN(Cc1ccccc1F)C(=O)Cn1c(-c2cncs2)nc2ccccc21`?
LEDGF integ inh: -3; UHRF1 MBD2 ctr: -1; rCAG binder: 3; MBD2 DNA inh: -2

How did NC(=O)c1ccc(Nc2nnc(-c3ccc(O)cc3)c3ccccc23)cc1 do in these assays?
LEDGF integ inh: -4; UHRF1 MBD2 ctr: -1; rCAG binder: 3; CSN inh: 0; MBD2 DNA inh: 1; ATG4B inh: -3

Results for O=C(Nc1ccc(Cl)cc1)Nc1ccccc1NS(=O)(=O)c1cccs1 ?
LEDGF integ inh: 1; UHRF1 MBD2 ctr: 0; rCAG binder: 43*; CSN inh: -4; MBD2 DNA inh: 5; ATG4B inh: 3; rCAG binder conf: 39*; DNA CAG counter: 10*
